Experimental data taken from ChEMBL document CHEMBL1138563, “Synthesis and in vitro antimicrobial activity of some novel substituted benzimidazole derivatives having potent activity against MRSA” (2009).
Values after ≈ are worked out from the molar mass of the structure shown.

How the values were obtained:
Type in all cases: functional
[1] = tested on: Staphylococcus aureus; experiment: Antimicrobial activity against methicillin-resistant Staphylococcus aureus ATCC […] by tube dilution method
In short: (§1)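 Tube dilution MIC assay. Compounds and standard drugs were dissolved in 50% DMSO–water as stock. The stock was diluted 4-fold with culture medium plus bacterial suspension to give the starting test concentration. That initial tube contained 12.5% DMSO, so no data were taken from it. The MIC was then read across the dilution series.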

[2] = tested on: Staphylococcus aureus; experiment: Antimicrobial activity against methicillin-resistant Staphylococcus aureus isolates by tube dilution method; in short: as §1
[3] = tested on: Staphylococcus aureus; experiment: Antimicrobial activity against Staphylococcus aureus ATCC 25923 by tube dilution method; in short: as §1
[4] = tested on: Candida albicans; experiment: Antimicrobial activity against Candida albicans ATCC 10145 by tube dilution method
In short: (§2)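 Tube dilution MIC determination. Test agents and reference drugs are dissolved as a stock in 50% DMSO–water, then diluted 4-fold with culture medium plus inoculum. The first dilution (12.5% DMSO) is excluded from scoring. The read-out is the minimum inhibitory concentration.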

[5] = tested on: Escherichia coli; experiment: Antimicrobial activity against Escherichia coli ATCC 25922 by tube dilution method; in short: as §2
[6] = tested on: Bacillus subtilis; experiment: Antimicrobial activity against Bacillus subtilis ATCC 6633 by tube dilution method; in short: as §2

| SMILES | MIC [1] | MIC [2] | MIC [3] | MIC [4] | MIC [5] | MIC [6] |
| --- | --- | --- | --- | --- | --- | --- |
| COc1ccc(-c2nc3cc(Cl)c(Cl)cc3n2C2CCCC2)cc1 | 25 µg/mL (≈ 69.2 µM) | 25 µg/mL (≈ 69.2 µM) | 25 µg/mL (≈ 69.2 µM) | 6.25 µg/mL (≈ 17.3 µM) | 50 µg/mL (≈ 138 µM) | 50 µg/mL (≈ 138 µM) |
| Nc1nc2cc(Cl)c(Cl)cc2n1C1CCCC1 | 6.25 µg/mL (≈ 23.1 µM) | 6.25 µg/mL (≈ 23.1 µM) | 3.12 µg/mL (≈ 11.5 µM) | 6.25 µg/mL (≈ 23.1 µM) | 50 µg/mL (≈ 185 µM) | 6.25 µg/mL (≈ 23.1 µM) |
| CC(=O)Oc1ccc(-c2nc3cc(Cl)c(Cl)cc3n2C2CCCC2)cc1 | 50 µg/mL (≈ 128 µM) | 50 µg/mL (≈ 128 µM) | 50 µg/mL (≈ 128 µM) | 12.5 µg/mL (≈ 32.1 µM) | 25 µg/mL (≈ 64.2 µM) | 25 µg/mL (≈ 64.2 µM) |
| Fc1ccc(-c2nc3cc(Cl)c(Cl)cc3[nH]2)cc1 | 3.12 µg/mL (≈ 11.1 µM) | 3.12 µg/mL (≈ 11.1 µM) | 3.12 µg/mL (≈ 11.1 µM) | 6.25 µg/mL (≈ 22.2 µM) | 50 µg/mL (≈ 178 µM) | 6.25 µg/mL (≈ 22.2 µM) |
| Clc1cc2ncn(C3CCCC3)c2cc1Cl | 6.25 µg/mL (≈ 24.5 µM) | 6.25 µg/mL (≈ 24.5 µM) | 6.25 µg/mL (≈ 24.5 µM) | 12.5 µg/mL (≈ 49 µM) | 50 µg/mL (≈ 196 µM) | 12.5 µg/mL (≈ 49 µM) |
| Clc1cc2nc(Cl)n(C3CCCC3)c2cc1Cl | 6.25 µg/mL (≈ 21.6 µM) | 6.25 µg/mL (≈ 21.6 µM) | 3.12 µg/mL (≈ 10.8 µM) | 50 µg/mL (≈ 173 µM) | 50 µg/mL (≈ 173 µM) | 25 µg/mL (≈ 86.3 µM) |
| CC(C)Nc1nc2cc(Cl)c(Cl)cc2n1C1CCCC1 | 50 µg/mL (≈ 160 µM) | 50 µg/mL (≈ 160 µM) | 50 µg/mL (≈ 160 µM) | 50 µg/mL (≈ 160 µM) | 50 µg/mL (≈ 160 µM) | 50 µg/mL (≈ 160 µM) |
| CCOc1cc2c(cc1Cl)nc(-c1ccc(OC(C)=O)cc1)n2C1CCCC1 | 50 µg/mL (≈ 125 µM) | 50 µg/mL (≈ 125 µM) | 50 µg/mL (≈ 125 µM) | 6.25 µg/mL (≈ 15.7 µM) | 50 µg/mL (≈ 125 µM) | 25 µg/mL (≈ 62.7 µM) |
| CCOc1cc2c(cc1Cl)nc(-c1ccc(Cl)cc1)n2C1CCCC1 | 50 µg/mL (≈ 133 µM) | 50 µg/mL (≈ 133 µM) | 50 µg/mL (≈ 133 µM) | 25 µg/mL (≈ 66.6 µM) | 50 µg/mL (≈ 133 µM) | 25 µg/mL (≈ 66.6 µM) |
| CCOc1cc2c(cc1Cl)nc(-c1cccc([N+](=O)[O-])c1)n2C1CCCC1 | 25 µg/mL (≈ 64.8 µM) | 12.5 µg/mL (≈ 32.4 µM) | 50 µg/mL (≈ 130 µM) | 6.25 µg/mL (≈ 16.2 µM) | 50 µg/mL (≈ 130 µM) | 25 µg/mL (≈ 64.8 µM) |
| COc1ccc(-c2nc3cc(Cl)ccc3n2C2CCCC2)cc1 | 50 µg/mL (≈ 153 µM) | 50 µg/mL (≈ 153 µM) | 50 µg/mL (≈ 153 µM) | 12.5 µg/mL (≈ 38.2 µM) | 25 µg/mL (≈ 76.5 µM) | 25 µg/mL (≈ 76.5 µM) |
| Fc1ccc(-c2nc3cc(Cl)ccc3n2C2CCCC2)cc1 | 25 µg/mL (≈ 79.4 µM) | 25 µg/mL (≈ 79.4 µM) | 25 µg/mL (≈ 79.4 µM) | 12.5 µg/mL (≈ 39.7 µM) | 25 µg/mL (≈ 79.4 µM) | 12.5 µg/mL (≈ 39.7 µM) |
| CC(C)(C)c1ccc(-c2nc3cc(Cl)ccc3n2C2CCCC2)cc1 | 12.5 µg/mL (≈ 35.4 µM) | 6.25 µg/mL (≈ 17.7 µM) | 50 µg/mL (≈ 142 µM) | 12.5 µg/mL (≈ 35.4 µM) | 25 µg/mL (≈ 70.8 µM) | 50 µg/mL (≈ 142 µM) |
| N#Cc1ccc(-c2nc3cc(Cl)ccc3n2C2CCCC2)cc1 | ≥ 50 µg/mL | ≥ 50 µg/mL | 50 µg/mL (≈ 155 µM) | 6.25 µg/mL (≈ 19.4 µM) | 50 µg/mL (≈ 155 µM) | 50 µg/mL (≈ 155 µM) |
| Clc1ccc2c(c1)nc(-c1ccc(OCc3ccccc3)cc1)n2C1CCCC1 | 6.25 µg/mL (≈ 15.5 µM) | 6.25 µg/mL (≈ 15.5 µM) | 3.12 µg/mL (≈ 7.74 µM) | 25 µg/mL (≈ 62 µM) | 50 µg/mL (≈ 124 µM) | 50 µg/mL (≈ 124 µM) |
| Clc1ccc(-c2nc3cc(Cl)ccc3n2C2CCCC2)cc1 | 50 µg/mL (≈ 151 µM) | 50 µg/mL (≈ 151 µM) | 50 µg/mL (≈ 151 µM) | 25 µg/mL (≈ 75.5 µM) | 25 µg/mL (≈ 75.5 µM) | 25 µg/mL (≈ 75.5 µM) |
| Fc1ccc(-c2nc3cc(Cl)c(Cl)cc3n2C2CCCC2)cc1 | 50 µg/mL (≈ 143 µM) | 50 µg/mL (≈ 143 µM) | 25 µg/mL (≈ 71.6 µM) | 25 µg/mL (≈ 71.6 µM) | 25 µg/mL (≈ 71.6 µM) | 50 µg/mL (≈ 143 µM) |
| Clc1ccc(-c2nc3cc(Cl)c(Cl)cc3[nH]2)cc1 | 3.12 µg/mL (≈ 10.5 µM) | 3.12 µg/mL (≈ 10.5 µM) | 3.12 µg/mL (≈ 10.5 µM) | 12.5 µg/mL (≈ 42 µM) | 50 µg/mL (≈ 168 µM) | 50 µg/mL (≈ 168 µM) |

| SMILES | MIC [1] | MIC [2] | MIC [3] | MIC [4] | MIC [5] | MIC [6] |
| --- | --- | --- | --- | --- | --- | --- |
| CC(C)(C)c1ccc(-c2nc3cc(Cl)c(Cl)cc3[nH]2)cc1 | 3.12 µg/mL (≈ 9.77 µM) | 3.12 µg/mL (≈ 9.77 µM) | 3.12 µg/mL (≈ 9.77 µM) | 12.5 µg/mL (≈ 39.2 µM) | 50 µg/mL (≈ 157 µM) | 6.25 µg/mL (≈ 19.6 µM) |
| Clc1cc2nc(-c3ccc4ccccc4c3)[nH]c2cc1Cl | 50 µg/mL (≈ 160 µM) | 50 µg/mL (≈ 160 µM) | 50 µg/mL (≈ 160 µM) | 25 µg/mL (≈ 79.8 µM) | 50 µg/mL (≈ 160 µM) | 25 µg/mL (≈ 79.8 µM) |
| O=[N+]([O-])c1cccc(-c2nc3cc(Cl)ccc3n2C2CCCC2)c1 | 50 µg/mL (≈ 146 µM) | 50 µg/mL (≈ 146 µM) | 50 µg/mL (≈ 146 µM) | 12.5 µg/mL (≈ 36.6 µM) | 50 µg/mL (≈ 146 µM) | 25 µg/mL (≈ 73.1 µM) |
| CC(C)(C)c1ccc(-c2nc3cc(Cl)c(Cl)cc3n2C2CCCC2)cc1 | 25 µg/mL (≈ 64.5 µM) | 25 µg/mL (≈ 64.5 µM) | 6.25 µg/mL (≈ 16.1 µM) | 25 µg/mL (≈ 64.5 µM) | 50 µg/mL (≈ 129 µM) | 25 µg/mL (≈ 64.5 µM) |
| Clc1cc2nc(-c3ccc4ccccc4c3)n(C3CCCC3)c2cc1Cl | 25 µg/mL (≈ 65.6 µM) | 25 µg/mL (≈ 65.6 µM) | 50 µg/mL (≈ 131 µM) | 12.5 µg/mL (≈ 32.8 µM) | 50 µg/mL (≈ 131 µM) | 12.5 µg/mL (≈ 32.8 µM) |
| Clc1ccc2c(c1)nc(-c1ccc3ccccc3c1)n2C1CCCC1 | 25 µg/mL (≈ 72.1 µM) | 25 µg/mL (≈ 72.1 µM) | 25 µg/mL (≈ 72.1 µM) | 6.25 µg/mL (≈ 18 µM) | 50 µg/mL (≈ 144 µM) | 25 µg/mL (≈ 72.1 µM) |
| CCOc1cc2c(cc1Cl)nc(-c1ccc(F)cc1)n2C1CCCC1 | 6.25 µg/mL (≈ 17.4 µM) | 6.25 µg/mL (≈ 17.4 µM) | 6.25 µg/mL (≈ 17.4 µM) | 50 µg/mL (≈ 139 µM) | 50 µg/mL (≈ 139 µM) | 25 µg/mL (≈ 69.7 µM) |
| Nc1nc2cc(Cl)ccc2n1C1CCCC1 | 50 µg/mL (≈ 212 µM) | 50 µg/mL (≈ 212 µM) | 25 µg/mL (≈ 106 µM) | 25 µg/mL (≈ 106 µM) | 50 µg/mL (≈ 212 µM) | 25 µg/mL (≈ 106 µM) |
| Clc1ccc2c(c1)ncn2C1CCCC1 | 50 µg/mL (≈ 227 µM) | 50 µg/mL (≈ 227 µM) | 50 µg/mL (≈ 227 µM) | 50 µg/mL (≈ 227 µM) | ≥ 50 µg/mL | 50 µg/mL (≈ 227 µM) |
| Clc1cc2nc(Br)n(C3CCCC3)c2cc1Cl | 6.25 µg/mL (≈ 18.7 µM) | 6.25 µg/mL (≈ 18.7 µM) | 3.12 µg/mL (≈ 9.34 µM) | 25 µg/mL (≈ 74.8 µM) | 50 µg/mL (≈ 150 µM) | 25 µg/mL (≈ 74.8 µM) |
| CC(=O)Oc1ccc(-c2nc3cc(Cl)ccc3n2C2CCCC2)cc1 | 50 µg/mL (≈ 141 µM) | 50 µg/mL (≈ 141 µM) | 50 µg/mL (≈ 141 µM) | 50 µg/mL (≈ 141 µM) | 50 µg/mL (≈ 141 µM) | 50 µg/mL (≈ 141 µM) |
| Clc1ccc(-c2nc3cc(Cl)c(Cl)cc3n2C2CCCC2)cc1 | 50 µg/mL (≈ 137 µM) | 50 µg/mL (≈ 137 µM) | 50 µg/mL (≈ 137 µM) | 12.5 µg/mL (≈ 34.2 µM) | 50 µg/mL (≈ 137 µM) | 25 µg/mL (≈ 68.4 µM) |
| CN(C)c1ccc(-c2nc3cc(Cl)ccc3n2C2CCCC2)cc1 | 25 µg/mL (≈ 73.6 µM) | 25 µg/mL (≈ 73.6 µM) | 12.5 µg/mL (≈ 36.8 µM) | 12.5 µg/mL (≈ 36.8 µM) | 50 µg/mL (≈ 147 µM) | 25 µg/mL (≈ 73.6 µM) |
| CC1(C)S[C@@H]2[C@H](NC(=O)[C@H](N)c3ccccc3)C(=O)N2[C@H]1C(=O)O [AMPICILLIN] | 50 µg/mL (≈ 143 µM) | 50 µg/mL (≈ 143 µM) | 0.78 µg/mL (≈ 2.23 µM) | – | – | – |
| O=C(O)c1cn(C2CC2)c2cc(N3CCNCC3)c(F)cc2c1=O [CIPROFLOXACIN] | – | 12.5 µg/mL (≈ 37.7 µM) | 0.78 µg/mL (≈ 2.35 µM) | – | – | 0.09 µg/mL (≈ 0.272 µM) |
| OC(Cn1cncn1)(Cn1cncn1)c1ccc(F)cc1F [FLUCONAZOLE] | – | – | – | 1.56 µg/mL (≈ 5.09 µM) | – | – |
| CC1(C)S[C@@H]2[C@H](NC(=O)[C@H](N)c3ccccc3)C(=O)N2[C@H]1C(=O)OCOC(=O)[C@@H]1N2C(=O)C[C@H]2S(=O)(=O)C1(C)C [SULTAMICILLIN] | 25 µg/mL (≈ 42 µM) | 25 µg/mL (≈ 42 µM) | 0.39 µg/mL (≈ 0.656 µM) | – | – | 0.78 µg/mL (≈ 1.31 µM) |
